According to ChEMBL document CHEMBL4725360, “Optimization of Acetazolamide-Based Scaffold as Potent Inhibitors of Vancomycin-Resistant Enterococcus” (J Med Chem, 2020):
≈ marks a conversion by molar mass, not a printed value. Calls of active or inactive are those of the source. The rule behind the calls is not given here.

Assays:
Enterococcus faecium [1] = assay: Antibacterial activity against Enterococcus faecium HM965 incubated for 18 to 20 hrs under aerobic condition by CLSI protocol based broth microdilution assay; assay type: functional; conditions: time hrs 18-20
In short: (§1)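 Broth microdilution per CLSI. Strains grown aerobically overnight on trypticase soy agar at 37 °C. Inoculum set to 0.5 McFarland, diluted in trypticase soy broth to about 5 × 10⁵ CFU/mL. Agents serially diluted, plates incubated aerobically at 37 °C for 18–20 h. MIC is the lowest concentration with no visible growth. Compound stocks 10 mg/mL in DMSO.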

[2] = Tmax in ICR mouse at 10 mg/kg, po administered via gavage and measured after 10 to 1440 mins by LC/MS/MS analysis; assay type: ADME, organism-based; conditions: in vivo, time 10-1440 min
In short: (§2)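 Male ICR mice, 10 mg/kg single oral gavage; n = 3 mice per time point, 8 time points from 10 to 1440 min. Plasma taken by cardiac puncture and mixed with buffer containing oxybutynin internal standard. Samples diluted with acetonitrile, then LC/MS/MS on C18 with acetonitrile/water–formic acid mobile phases in MRM mode. Concentration read off a standard curve.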

Enterococcus faecium [3] = assay: Antibacterial activity against Enterococcus faecium NR-31972 incubated for 18 to 20 hrs under aerobic condition by CLSI protocol based broth microdilution assay; assay type: functional; conditions: time hrs 18-20; in short: as §1
Enterococcus faecium [4] = assay: Antibacterial activity against Enterococcus faecium NR-32052 incubated for 18 to 20 hrs under aerobic condition by CLSI protocol based broth microdilution assay; assay type: functional; conditions: time hrs 18-20; in short: as §1
Enterococcus faecalis [5] = assay: Antibacterial activity against Enterococcus faecalis HM-335 incubated for 18 to 20 hrs under aerobic condition by CLSI protocol based broth microdilution assay; assay type: functional; conditions: time hrs 18-20; in short: as §1
Enterococcus faecium [6] = assay: Antibacterial activity against Enterococcus faecium NR-31916 incubated for 18 to 20 hrs under aerobic condition by CLSI protocol based broth microdilution assay; assay type: functional; conditions: time hrs 18-20; in short: as §1
Enterococcus faecium [7] = assay: Inhibition of carbonic anhydrase in Enterococcus faecium ATCC 700221 assessed as antibacterial activity incubated for 18 to 20 hrs in presence of 5% CO2 by CLSI protocol based broth microdilution assay; conditions: time hrs 18-20
In short: (§3)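 CLSI broth microdilution: inoculum about 5 × 10⁵ CFU/mL in trypticase soy broth with serial dilutions of agents. Paired plates incubated at 37 °C for 18–20 h, one set in ambient air ("normal"), the other under 5% CO₂. MIC is the lowest concentration completely inhibiting visible growth.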

Enterococcus faecium [8] = assay: Inhibition of carbonic anhydrase in Enterococcus faecium ATCC 700221 assessed as antibacterial activity incubated for 18 to 20 hrs in presence of ambient air by CLSI protocol based broth microdilution assay; conditions: time hrs 18-20; in short: as §3
Caco-2 = assay: Cytotoxicity against human Caco2 cells at 128 ug/ml incubated for 2 hrs by MTS assay; assay type: cell-based; conditions: caco-2, 2 h, dose 128 µg/ml
In short: (§4)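 Caco-2 cells maintained in DMEM with 10% FBS, non-essential amino acids and penicillin-streptomycin at 37 °C, 5% CO₂. Compound exposure for 2 h in serum-free medium at several concentrations; DMSO-matched controls. Viability expressed relative to DMSO controls (mean ± SD), and CC₅₀ derived.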

[9] = MRT in ICR mouse at 10 mg/kg, po administered via gavage and measured after 10 to 1440 mins by LC/MS/MS analysis; assay type: ADME, organism-based; conditions: in vivo, time 10-1440 min; in short: as §2
[10] = Plasma concentration in ICR mouse at 10 mg/kg, po administered via gavage and measured after 10 to 1440 mins by LC/MS/MS analysis; assay type: ADME, organism-based; conditions: in vivo, time 10-1440 min; in short: as §2
[11] = Apparent permeability across apical to basolateral side in human Caco2 cells; assay type: ADME, cell-based; conditions: caco-2
In short: (§5)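 Bi-directional Caco-2 monolayer permeability, run at Eurofins: donor at pH 6.5, receiver at pH 7.4, both A→B and B→A. Papp derived from receiver concentration at the end point, incubation time, monolayer area and mid-point donor concentration. Concentrations taken as peak areas.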

Enterococcus faecium [12] = assay: Bacteriostatic activity against Enterococcus faecium ATCC 700221 assessed as reduction in bacterial burden at 5 times MIC preincubated for 24 hrs followed by replating on soya agar plates and measured after 16 hrs by time-kill assay; assay type: functional, organism-based
In short: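 E. faecium ATCC 700221 overnight culture diluted in trypticase soy broth to 3.5 × 10⁶ CFU/mL. […] Samples taken at 2, 4, 6, 8, 12 and 24 h, diluted in PBS and plated on trypticase soy agar. Colonies counted after 16 h at 37 °C. Detection limit 100 CFU/mL. Two-way ANOVA with Dunnett's test.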

[13] = Metabolic stability in human liver microsomes assessed as compound remaining measured after 60 mins; assay type: ADME, Microsome; conditions: 1 h
In short: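 Human liver microsomes at 0.1 mg/mL, 37 °C. Percent parent remaining at 60 min, mean of 2 replicates.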

Enterococcus faecium [14] = assay: Antibacterial activity against Enterococcus faecium NR-32065 incubated for 18 to 20 hrs under aerobic condition by CLSI protocol based broth microdilution assay; assay type: functional; conditions: time hrs 18-20; in short: as §1
Enterococcus faecalis [15] = assay: Antibacterial activity against Enterococcus faecalis HM-334 incubated for 18 to 20 hrs under aerobic condition by CLSI protocol based broth microdilution assay; assay type: functional; conditions: time hrs 18-20; in short: as §1
Enterococcus faecium [16] = assay: Antibacterial activity against Enterococcus faecium NR-31914 incubated for 18 to 20 hrs under aerobic condition by CLSI protocol based broth microdilution assay; assay type: functional; conditions: time hrs 18-20; in short: as §1
[17] = Aqueous solubility of compound in pH 7.4 PBS measured at 24 hrs by HPLC analysis; assay type: physicochemical; conditions: buffer, pH 7.4, 24 h
In short: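 HPLC principal-peak area of the buffer sample compared with a 200 μM calibration standard in methanol/water 60/40.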

[18] = Cytotoxicity against human Caco2 cells incubated for 2 hrs by MTS assay; assay type: cell-based; conditions: Caco-2 cells; in short: as §4
[19] = Half life in human liver microsomes after 60 mins; assay type: ADME, Microsome; conditions: 1 h
[20] = AUC(0 to infinity) in ICR mouse at 10 mg/kg, po administered via gavage and measured after 10 to 1440 mins by LC/MS/MS analysis; assay type: ADME, organism-based; parameters: route oral, dose 10 mg/kg, time 10-1440; conditions: in vivo; in short: as §2
Enterococcus faecium [21] = assay: Antibacterial activity against Enterococcus faecium NR-28978 incubated for 18 to 20 hrs under aerobic condition by CLSI protocol based broth microdilution assay; assay type: functional; conditions: time hrs 18-20; in short: as §1
Enterococcus faecium [22] = assay: Antibacterial activity against Enterococcus faecium HM968 incubated for 18 to 20 hrs under aerobic condition by CLSI protocol based broth microdilution assay; assay type: functional; conditions: time hrs 18-20; in short: as §1
Enterococcus faecalis [23] = assay: Antibacterial activity against Enterococcus faecalis NR-31970 incubated for 18 to 20 hrs under aerobic condition by CLSI protocol based broth microdilution assay; assay type: functional, organism-based; conditions: time hrs 18-20; in short: as §1
[24] = Cmax in ICR mouse at 10 mg/kg, po administered via gavage and measured after 30 mins by LC/MS/MS analysis; assay type: ADME, organism-based; parameters: route oral, dose 10 mg/kg, time 10-1440; conditions: in vivo, 0.5 h; in short: as §2
[25] = Drug excretion in ICR mouse at 10 mg/kg, po administered via gavage and measured after 1440 mins by LC/MS/MS analysis; assay type: ADME, organism-based; conditions: in vivo, read-out: Drug excretion
[26] = Dose normalized AUC in ICR mouse at 10 mg/kg, po administered via gavage and measured after 10 to 1440 mins by LC/MS/MS analysis; assay type: ADME, organism-based; conditions: in vivo, time 10-1440 min; in short: as §2
[27] = Apparent permeability across basolateral to apical side in human Caco2 cells; assay type: ADME, cell-based; conditions: caco-2; in short: as §5
Enterococcus faecalis [28] = assay: Antibacterial activity against Enterococcus faecalis NR-31975 incubated for 18 to 20 hrs under aerobic condition by CLSI protocol based broth microdilution assay; assay type: functional, organism-based; conditions: time hrs 18-20; in short: as §1
Enterococcus faecium [29] = assay: Antibacterial activity against Enterococcus faecium NR-31903 incubated for 18 to 20 hrs under aerobic condition by CLSI protocol based broth microdilution assay; assay type: functional; conditions: time hrs 18-20; in short: as §1
Enterococcus faecium [30] = assay: Antibacterial activity against Enterococcus faecium NR-31971 incubated for 18 to 20 hrs under aerobic condition by CLSI protocol based broth microdilution assay; assay type: functional; conditions: time hrs 18-20; in short: as §1
Enterococcus faecium [31] = assay: Inhibition of carbonic anhydrase in Enterococcus faecium HM-965 assessed as antibacterial activity incubated for 18 to 20 hrs in presence of 5% CO2 by CLSI protocol based broth microdilution assay; conditions: time hrs 18-20; in short: as §3
Enterococcus faecium [32] = assay: Inhibition of carbonic anhydrase in Enterococcus faecium NR-31972 assessed as antibacterial activity incubated for 18 to 20 hrs in presence of ambient air by CLSI protocol based broth microdilution assay; conditions: time hrs 18-20; in short: as §3
Enterococcus faecalis [33] = assay: Inhibition of carbonic anhydrase in Enterococcus faecalis HM-334 assessed as antibacterial activity incubated for 18 to 20 hrs in presence of ambient air by CLSI protocol based broth microdilution assay; conditions: time hrs 18-20; in short: as §3
Enterococcus faecium [34] = assay: Antibacterial activity against Enterococcus faecium ATCC 700221 by CLSI protocol based assay; assay type: functional; in short: as §1
Enterococcus faecium [35] = assay: Inhibition of carbonic anhydrase in Enterococcus faecium NR-31971 assessed as antibacterial activity incubated for 18 to 20 hrs in presence of ambient air by CLSI protocol based broth microdilution assay; conditions: time hrs 18-20; in short: as §3
Enterococcus faecium [36] = assay: Inhibition of carbonic anhydrase in Enterococcus faecium NR-31971 assessed as antibacterial activity incubated for 18 to 20 hrs in presence of 5% CO2 by CLSI protocol based broth microdilution assay; conditions: time hrs 18-20; in short: as §3
Enterococcus faecium [37] = assay: Inhibition of carbonic anhydrase in Enterococcus faecium NR-31972 assessed as antibacterial activity incubated for 18 to 20 hrs in presence of 5% CO2 by CLSI protocol based broth microdilution assay; conditions: time hrs 18-20; in short: as §3
Enterococcus faecalis [38] = assay: Inhibition of carbonic anhydrase in Enterococcus faecalis HM-334 assessed as antibacterial activity incubated for 18 to 20 hrs in presence of 5% CO2 by CLSI protocol based broth microdilution assay; conditions: time hrs 18-20; in short: as §3
Enterococcus faecium [39] = assay: Inhibition of carbonic anhydrase in Enterococcus faecium HM-965 assessed as antibacterial activity incubated for 18 to 20 hrs in presence of ambient air by CLSI protocol based broth microdilution assay; conditions: time hrs 18-20; in short: as §3

## NS(=O)(=O)c1nnc(NC(=O)CCC2CCCCC2)s1
Enterococcus faecium [1]
  MIC: 0.007 µg/mL (≈ 0.022 µM)
[2]
  Tmax: 0.5 h
Enterococcus faecium [3]
  MIC: 0.015 µg/mL (≈ 0.0471 µM)
Enterococcus faecium [4]
  MIC: 0.015 µg/mL (≈ 0.0471 µM)
Enterococcus faecalis [5]
  MIC: 0.03 µg/mL (≈ 0.0942 µM)
Enterococcus faecium [6]
  MIC: 0.03 µg/mL (≈ 0.0942 µM)
Enterococcus faecium [7]
  inhibition: inactive
Enterococcus faecium [8]
  inhibition: Active
Caco-2
  Activity: Non-Toxic
[9]
  MRT: 1.35 h
[10]
  Cp: 184 ng/mL
[11]
  Papp: 6.5 10^-6 cm/s
Enterococcus faecium [12]
  Activity: Active
[13]
  Stabilty: 62%
Enterococcus faecium [14]
  MIC: 0.015 µg/mL (≈ 0.0471 µM)
Enterococcus faecalis [15]
  MIC: 0.007 µg/mL (≈ 0.022 µM)
Enterococcus faecium [16]
  MIC: 0.03 µg/mL (≈ 0.0942 µM)
[17]
  solubility: 32.8 µM (≈ 10.4 µg/mL)
[18]
  CC50 at 2 h: > 128 µg/mL
[19]
  t1/2: 1.23 h
[20]
  AUC(0-inf): 562 ng·h/mL
Enterococcus faecium [21]
  MIC: 0.06 µg/mL (≈ 0.188 µM)
Enterococcus faecium [22]
  MIC: 0.03 µg/mL (≈ 0.0942 µM)
Enterococcus faecalis [23]
  Activity: Active
[24]
  Cmax: 456 ng/mL
[25]
  dose excreted at 24 h: 100%
[26]
  AUC/dose: 56 kg·ng·h/mL/mg
[27]
  Papp: 14.1 10^-6 cm/s
Enterococcus faecalis [28]
  Activity: Active
Enterococcus faecium [29]
  MIC: 0.015 µg/mL (≈ 0.0471 µM)
Enterococcus faecium [30]
  MIC: 0.007 µg/mL (≈ 0.022 µM)

## CC(=O)Nc1nnc(S(N)(=O)=O)s1 [ACETAZOLAMIDE]
Enterococcus faecium [31]
  MIC: > 64 µg/mL
Enterococcus faecium [32]
  MIC: 2 µg/mL
Enterococcus faecalis [33]
  MIC: 2 µg/mL
Enterococcus faecium [7]
  MIC: > 64 µg/mL
Enterococcus faecium [8]
  MIC: 1 µg/mL
Enterococcus faecium [34]
  MIC: 0.5 µg/mL (≈ 2.25 µM)
[11]
  Papp A→B: 0.19 ×10⁻⁶ cm/s
Enterococcus faecium [12]
  Activity: Active
Enterococcus faecium [35]
  MIC: 2 µg/mL
Enterococcus faecium [36]
  MIC: > 64 µg/mL
Enterococcus faecium [37]
  MIC: > 64 µg/mL
Enterococcus faecalis [38]
  MIC: > 64 µg/mL
[27]
  Papp B→A: 0.77 ×10⁻⁶ cm/s
Enterococcus faecium [39]
  MIC: 2 µg/mL
